Source: ChEMBL document CHEMBL1140243, “Synthesis and SAR of 2,3-diarylpyrrole inhibitors of parasite cGMP-dependent protein kinase as novel anticoccidial agents” (Bioorg Med Chem Lett, 2005)

Organism: Gallus gallus
Assay: Anticoccidial activity (percent reduction in oocyst production) against Eimeria brunetti in chickens at 25 ppm; Range = 50-79 %
Type: functional
Parameters: scale not given: the % may be the effect or the level left

Structure (SMILES)	Activity [%]
CCN1CCC(c2cc(-c3ccncc3)c(-c3ccc(F)cc3)[nH]2)CC1	<79

Organism: Gallus gallus
Assay: Anticoccidial activity (percent reduction in oocyst production) against Eimeria mitis in chickens at 50 ppm
Type: functional
Parameters: scale not given: the % may be the effect or the level left

Structure (SMILES)	Activity
CCN1CCC(c2cc(-c3ccncc3)c(-c3ccc(F)cc3)[nH]2)CC1	>=80%

Organism: Gallus gallus
Assay: Anticoccidial activity (percent reduction in oocyst production) against Eimeria praecox in chickens at 25 ppm; Range = 50-79 %
Type: functional
Parameters: scale not given: the % may be the effect or the level left

Structure (SMILES)	Activity [%]
CCN1CCC(c2cc(-c3ccncc3)c(-c3ccc(F)cc3)[nH]2)CC1	<79

Organism: Gallus gallus
Assay: Anticoccidial activity (percent reduction in oocyst production) against Eimeria mitis in chickens at 125 ppm
Type: functional
Parameters: scale not given: the % may be the effect or the level left

Structure (SMILES)	Activity
CCN1CCC(c2cc(-c3ccncc3)c(-c3ccc(F)cc3)[nH]2)CC1	>=80%

Organism: Gallus gallus
Assay: Anticoccidial activity (percent reduction in oocyst production) against Eimeria tenella in chickens at 50 ppm
Type: functional
Parameters: scale not given: the % may be the effect or the level left
In short: (§1)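 White Leghorn chicks were acclimated, then at 3 days old sorted by weight and randomized to medicated or control diets. There were one or two replicates of two birds per treatment. After 24 h of premedication, one bird per replicate got E. acervulina and the other E. tenella, both drug-sensitive laboratory strains. Inocula were sporulated oocysts in tap water, 0.25 mL per bird, giving low-to-moderate infection.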

Structure (SMILES)	Activity
CCN1CCC(c2cc(-c3ccncc3)c(-c3ccc(F)cc3)[nH]2)CC1	>=80%

Organism: Gallus gallus
Assay: Anticoccidial activity (percent reduction in oocyst production) against Eimeria mivati in chickens at 125 ppm
Type: functional
Parameters: scale not given: the % may be the effect or the level left

Structure (SMILES)	Activity
CCN1CCC(c2cc(-c3ccncc3)c(-c3ccc(F)cc3)[nH]2)CC1	>=80%

Organism: Gallus gallus
Assay: Anticoccidial activity (percent reduction in oocyst production) against Eimeria praecox in chickens at 50 ppm
Type: functional
Parameters: scale not given: the % may be the effect or the level left

Structure (SMILES)	Activity
CCN1CCC(c2cc(-c3ccncc3)c(-c3ccc(F)cc3)[nH]2)CC1	>=80%

Organism: Gallus gallus
Assay: Anticoccidial activity (percent reduction in oocyst production) against Eimeria mivati in chickens at 50 ppm
Type: functional
Parameters: scale not given: the % may be the effect or the level left

Structure (SMILES)	Activity
CCN1CCC(c2cc(-c3ccncc3)c(-c3ccc(F)cc3)[nH]2)CC1	>=80%

System: Eimeria tenella
Assay: Anticoccidial activity (percent reduction in oocyst production) against Eimeria tenella in white leghorn chickens at 100 ppm
Type: functional
Parameters: scale not given: the % may be the effect or the level left
In short: as §1

Structure (SMILES)	Activity
CN1CCC(c2cc(-c3ccncc3)c(-c3ccc(F)cc3)s2)CC1	>=80%
CN1CCC(c2nc(-c3ccc(F)cc3)c(-c3ccncc3)s2)CC1	<50%
CN1CCC1CN1CCC(c2cc(-c3ccncc3)c(-c3ccc(F)cc3)[nH]2)CC1 (centres undefined)	>=80%
CN1CCC(c2cc(-c3ccncc3)c(-c3ccco3)[nH]2)CC1	<50%
CCN1CCC(c2cc(-c3ccncc3)c(-c3ccc(F)cc3)[nH]2)CC1	>=80%

Organism: Gallus gallus
Assay: Anticoccidial activity (percent reduction in oocyst production) against Eimeria acervulina in chickens at 75 ppm
Type: functional
Parameters: scale not given: the % may be the effect or the level left
In short: as §1

Structure (SMILES)	Activity
CCN1CCC(c2cc(-c3ccncc3)c(-c3ccc(F)cc3)[nH]2)CC1	>=80%

Organism: Gallus gallus
Assay: Anticoccidial activity (percent reduction in oocyst production) against Eimeria necatrix in chickens at 75 ppm
Type: functional
Parameters: scale not given: the % may be the effect or the level left

Structure (SMILES)	Activity
CCN1CCC(c2cc(-c3ccncc3)c(-c3ccc(F)cc3)[nH]2)CC1	>=80%

Organism: Gallus gallus
Assay: Anticoccidial activity (percent reduction in oocyst production) against Eimeria maxima in chickens at 50 ppm
Type: functional
Parameters: scale not given: the % may be the effect or the level left

Structure (SMILES)	Activity
CCN1CCC(c2cc(-c3ccncc3)c(-c3ccc(F)cc3)[nH]2)CC1	>=80%

Organism: Gallus gallus
Assay: Anticoccidial activity (percent reduction in oocyst production) against Eimeria necatrix in chickens at 25 ppm; Range = 50-79 %
Type: functional
Parameters: scale not given: the % may be the effect or the level left

Structure (SMILES)	Activity [%]
CCN1CCC(c2cc(-c3ccncc3)c(-c3ccc(F)cc3)[nH]2)CC1	<79

Organism: Gallus gallus
Assay: Anticoccidial activity (percent reduction in oocyst production) against Eimeria brunetti in chickens at 125 ppm
Type: functional
Parameters: scale not given: the % may be the effect or the level left

Structure (SMILES)	Activity
CCN1CCC(c2cc(-c3ccncc3)c(-c3ccc(F)cc3)[nH]2)CC1	>=80%

Organism: Gallus gallus
Assay: Anticoccidial activity (percent reduction in oocyst production) against Eimeria acervulina in white leghorn chickens at 25 ppm
Type: functional
Parameters: scale not given: the % may be the effect or the level left
In short: as §1

Structure (SMILES)	Activity [%]
CN1CCC(c2nc(-c3ccc(F)cc3)c(-c3ccncc3)s2)CC1	0

Organism: Gallus gallus
Assay: Anticoccidial activity (percent reduction in oocyst production) against Eimeria mitis in chickens at 25 ppm; Range = 50-79 %
Type: functional
Parameters: scale not given: the % may be the effect or the level left

Structure (SMILES)	Activity [%]
CCN1CCC(c2cc(-c3ccncc3)c(-c3ccc(F)cc3)[nH]2)CC1	<79

Organism: Gallus gallus
Assay: Anticoccidial activity (percent reduction in oocyst production) against Eimeria tenella in chickens at 25 ppm; Range = 50-79 %
Type: functional
Parameters: scale not given: the % may be the effect or the level left
In short: as §1

Structure (SMILES)	Activity [%]
CCN1CCC(c2cc(-c3ccncc3)c(-c3ccc(F)cc3)[nH]2)CC1	<79

Organism: Gallus gallus
Assay: Anticoccidial activity (percent reduction in oocyst production) against Eimeria tenella in chickens at 75 ppm
Type: functional
Parameters: scale not given: the % may be the effect or the level left
In short: as §1

Structure (SMILES)	Activity
CCN1CCC(c2cc(-c3ccncc3)c(-c3ccc(F)cc3)[nH]2)CC1	>=80%

Organism: Gallus gallus
Assay: Anticoccidial activity (percent reduction in oocyst production) against Eimeria acervulina in chickens at 50 ppm
Type: functional
Parameters: scale not given: the % may be the effect or the level left
In short: as §1

Structure (SMILES)	Activity
CCN1CCC(c2cc(-c3ccncc3)c(-c3ccc(F)cc3)[nH]2)CC1	>=80%

Organism: Gallus gallus
Assay: Anticoccidial activity (percent reduction in oocyst production) against Eimeria mivati in chickens at 75 ppm
Type: functional
Parameters: scale not given: the % may be the effect or the level left

Structure (SMILES)	Activity
CCN1CCC(c2cc(-c3ccncc3)c(-c3ccc(F)cc3)[nH]2)CC1	>=80%

Organism: Gallus gallus
Assay: Anticoccidial activity (percent reduction in oocyst production) against Eimeria mivati in chickens at 25 ppm; Range = 50-79 %
Type: functional
Parameters: scale not given: the % may be the effect or the level left

Structure (SMILES)	Activity [%]
CCN1CCC(c2cc(-c3ccncc3)c(-c3ccc(F)cc3)[nH]2)CC1	<79

Organism: Gallus gallus
Assay: Anticoccidial activity (percent reduction in oocyst production) against Eimeria brunetti in chickens at 50 ppm
Type: functional
Parameters: scale not given: the % may be the effect or the level left

Structure (SMILES)	Activity
CCN1CCC(c2cc(-c3ccncc3)c(-c3ccc(F)cc3)[nH]2)CC1	>=80%

Organism: Gallus gallus
Assay: Anticoccidial activity (percent reduction in oocyst production) against Eimeria maxima in chickens at 125 ppm
Type: functional
Parameters: scale not given: the % may be the effect or the level left

Structure (SMILES)	Activity
CCN1CCC(c2cc(-c3ccncc3)c(-c3ccc(F)cc3)[nH]2)CC1	>=80%

Organism: Gallus gallus
Assay: Anticoccidial activity (percent reduction in oocyst production) against Eimeria acervulina in chickens at 125 ppm
Type: functional
Parameters: scale not given: the % may be the effect or the level left
In short: as §1

Structure (SMILES)	Activity
CCN1CCC(c2cc(-c3ccncc3)c(-c3ccc(F)cc3)[nH]2)CC1	>=80%

Organism: Gallus gallus
Assay: Anticoccidial activity (percent reduction in oocyst production) against Eimeria praecox in chickens at 75 ppm
Type: functional
Parameters: scale not given: the % may be the effect or the level left

Structure (SMILES)	Activity
CCN1CCC(c2cc(-c3ccncc3)c(-c3ccc(F)cc3)[nH]2)CC1	>=80%

Organism: Gallus gallus
Assay: Anticoccidial activity (percent reduction in oocyst production) against Eimeria tenella in chickens at 125 ppm
Type: functional
Parameters: scale not given: the % may be the effect or the level left
In short: as §1

Structure (SMILES)	Activity
CCN1CCC(c2cc(-c3ccncc3)c(-c3ccc(F)cc3)[nH]2)CC1	>=80%

Organism: Gallus gallus
Assay: Anticoccidial activity (percent reduction in oocyst production) against Eimeria acervulina in chickens at 25 ppm; Range = 50-79 %
Type: functional
Parameters: scale not given: the % may be the effect or the level left
In short: as §1

Structure (SMILES)	Activity [%]
CCN1CCC(c2cc(-c3ccncc3)c(-c3ccc(F)cc3)[nH]2)CC1	<79

Target: cGMP-dependent protein kinase (Eimeria tenella, UniProt Q8MMZ8)
Assay: In vitro inhibition of Eimeria tenella cGMP-dependent protein kinase

cGMP-dependent protein kinase, sequence (Q8MMZ8 whole entry): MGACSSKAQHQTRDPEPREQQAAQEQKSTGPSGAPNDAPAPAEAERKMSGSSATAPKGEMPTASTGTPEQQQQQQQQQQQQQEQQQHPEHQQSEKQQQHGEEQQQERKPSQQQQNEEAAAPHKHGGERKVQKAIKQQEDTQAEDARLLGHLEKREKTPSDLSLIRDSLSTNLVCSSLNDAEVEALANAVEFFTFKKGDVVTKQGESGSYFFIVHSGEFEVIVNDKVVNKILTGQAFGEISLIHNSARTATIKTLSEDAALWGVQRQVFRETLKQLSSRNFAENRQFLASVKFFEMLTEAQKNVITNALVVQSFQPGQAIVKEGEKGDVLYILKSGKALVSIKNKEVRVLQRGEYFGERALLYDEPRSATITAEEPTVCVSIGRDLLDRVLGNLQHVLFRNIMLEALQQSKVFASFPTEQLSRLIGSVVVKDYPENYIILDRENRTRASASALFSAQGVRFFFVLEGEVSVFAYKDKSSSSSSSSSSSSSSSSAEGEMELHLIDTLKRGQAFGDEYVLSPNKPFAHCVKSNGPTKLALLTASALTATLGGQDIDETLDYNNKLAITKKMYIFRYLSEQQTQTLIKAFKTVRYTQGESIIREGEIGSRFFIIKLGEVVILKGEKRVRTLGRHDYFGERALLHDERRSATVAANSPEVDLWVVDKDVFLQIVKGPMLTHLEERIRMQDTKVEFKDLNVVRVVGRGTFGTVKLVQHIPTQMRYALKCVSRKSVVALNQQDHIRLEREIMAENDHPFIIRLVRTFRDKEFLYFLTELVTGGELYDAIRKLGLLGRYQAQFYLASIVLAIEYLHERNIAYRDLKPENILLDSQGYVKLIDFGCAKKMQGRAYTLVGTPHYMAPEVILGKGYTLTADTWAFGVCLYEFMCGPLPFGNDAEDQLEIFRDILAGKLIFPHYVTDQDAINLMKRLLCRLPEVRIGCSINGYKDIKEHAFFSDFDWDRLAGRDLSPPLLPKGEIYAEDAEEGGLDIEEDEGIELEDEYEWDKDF

IC50 [nM]	Structure (SMILES)
4.2	CN1CCC(c2cc(-c3ccncc3)c(-c3ccc(F)cc3)s2)CC1
1.5	CN1CCC(c2nc(-c3ccc(F)cc3)c(-c3ccncc3)s2)CC1
0.28	CN1CCC1CN1CCC(c2cc(-c3ccncc3)c(-c3ccc(F)cc3)[nH]2)CC1 (centres undefined)
11.1	CN1CCC(c2cc(-c3ccncc3)c(-c3ccco3)[nH]2)CC1
0.28	CCN1CCC(c2cc(-c3ccncc3)c(-c3ccc(F)cc3)[nH]2)CC1

Organism: Gallus gallus
Assay: Anticoccidial activity (percent reduction in oocyst production) against Eimeria necatrix in chickens at 50 ppm
Type: functional
Parameters: scale not given: the % may be the effect or the level left

Structure (SMILES)	Activity
CCN1CCC(c2cc(-c3ccncc3)c(-c3ccc(F)cc3)[nH]2)CC1	>=80%

Organism: Gallus gallus
Assay: Anticoccidial activity (percent reduction in oocyst production) against Eimeria praecox in chickens at 125 ppm
Type: functional
Parameters: scale not given: the % may be the effect or the level left

Structure (SMILES)	Activity
CCN1CCC(c2cc(-c3ccncc3)c(-c3ccc(F)cc3)[nH]2)CC1	>=80%

Organism: Gallus gallus
Assay: Anticoccidial activity (percent reduction in oocyst production) against Eimeria maxima in chickens at 25 ppm; Range = 50-79 %
Type: functional
Parameters: scale not given: the % may be the effect or the level left

Structure (SMILES)	Activity [%]
CCN1CCC(c2cc(-c3ccncc3)c(-c3ccc(F)cc3)[nH]2)CC1	<79

System: Eimeria acervulina
Assay: Anticoccidial activity (percent reduction in oocyst production) against Eimeria acervulina in white leghorn chickens at 100 ppm
Type: functional
Parameters: scale not given: the % may be the effect or the level left
In short: as §1

Structure (SMILES)	Activity
CN1CCC(c2cc(-c3ccncc3)c(-c3ccc(F)cc3)s2)CC1	>=80%
CN1CCC1CN1CCC(c2cc(-c3ccncc3)c(-c3ccc(F)cc3)[nH]2)CC1 (centres undefined)	>=80%
CN1CCC(c2cc(-c3ccncc3)c(-c3ccco3)[nH]2)CC1	<50%
CCN1CCC(c2cc(-c3ccncc3)c(-c3ccc(F)cc3)[nH]2)CC1	>=80%

System: Gallus gallus
Assay: Oral bioavailability in the chicken
Type: functional, organism-based

Structure (SMILES)	bioavailability [%]
CCN1CCC(c2cc(-c3ccncc3)c(-c3ccc(F)cc3)[nH]2)CC1	84

Organism: Gallus gallus
Assay: Anticoccidial activity (percent reduction in oocyst production) against Eimeria maxima in chickens at 75 ppm
Type: functional
Parameters: scale not given: the % may be the effect or the level left

Structure (SMILES)	Activity
CCN1CCC(c2cc(-c3ccncc3)c(-c3ccc(F)cc3)[nH]2)CC1	>=80%

Organism: Gallus gallus
Assay: Anticoccidial activity (percent reduction in oocyst production) against Eimeria brunetti in chickens at 75 ppm
Type: functional
Parameters: scale not given: the % may be the effect or the level left

Structure (SMILES)	Activity
CCN1CCC(c2cc(-c3ccncc3)c(-c3ccc(F)cc3)[nH]2)CC1	>=80%

Organism: Gallus gallus
Assay: Anticoccidial activity (percent reduction in oocyst production) against Eimeria necatrix in chickens at 125 ppm
Type: functional
Parameters: scale not given: the % may be the effect or the level left

Structure (SMILES)	Activity
CCN1CCC(c2cc(-c3ccncc3)c(-c3ccc(F)cc3)[nH]2)CC1	>=80%

Organism: Gallus gallus
Assay: Anticoccidial activity (percent reduction in oocyst production) against Eimeria mitis in chickens at 75 ppm
Type: functional
Parameters: scale not given: the % may be the effect or the level left

Structure (SMILES)	Activity
CCN1CCC(c2cc(-c3ccncc3)c(-c3ccc(F)cc3)[nH]2)CC1	>=80%

Organism: Gallus gallus
Assay: Half-life in the chicken
Type: functional, organism-based

Structure (SMILES)	T1/2 [h]
CCN1CCC(c2cc(-c3ccncc3)c(-c3ccc(F)cc3)[nH]2)CC1	1.2
